Data taken from ChEMBL document CHEMBL2311469, “Development of new cathepsin B inhibitors: combining bioisosteric replacements and structure-based design to explore the structure-activity relationships of nitroxoline derivatives” (J Med Chem, 2013).
pKi: −log10 of the molar value. Activity calls are given as the source filed them. The rule behind the calls is not given here.

Tests used:
Cathepsin B [1] = target: T1, Cathepsin B (Homo sapiens, UniProt P07858); experiment: Noncompetitive inhibition of human recombinant cathepsin B exopeptidase activity using Abz-Gly-Ile-Val-Arg-Ala-Lys(Dnp)-OH substrate
In short: (§1)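 Human recombinant catB, preactivated 5 min at 37 °C in assay buffer containing 0.1% PEG 8000, 5 mM DTT and 1.5 mM EDTA. […] Exopeptidase: 60 mM acetate pH 5.0, Abz-GIVRAK(Dnp)-OH 1/3/6 μM (Km 6.3 μM). Inhibitor 0–200 μM, 5% DMSO, 37 °C, fluorescence rate; two runs in duplicate.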

Cathepsin B [2] = target: T1, Cathepsin B; experiment: Mixed inhibition of human recombinant cathepsin B endopeptidase activity using Z-Arg-Arg-AMC substrate assessed as inhibition constant for enzyme-substrate-inhibitor complex
Cathepsin B [3] = target: T1, Cathepsin B; experiment: Mixed inhibition of human recombinant cathepsin B […] assessed as inhibition constant for enzyme-inhibitor complex
MCF-10A [4] = experiment: Increase in proliferation of human MCF10A neoT cells expressing c-Ha-Ras oncogene at 2.5 uM measured at 15 mins interval up to 3 days; assay type: ADME, cell-based
In short: (§2)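 MCF-10A neoT cells, 7500 per well, monitored on the xCELLigence impedance system (cell index read every 15 min). After ~10 h, in log growth, 2.5 or 5 μM compound or 0.2% DMSO was added. Run for 72 h, with medium containing inhibitor renewed every 24 h.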

MCF-10A [5] = experiment: Increase in proliferation of human MCF10A neoT cells expressing c-Ha-Ras oncogene at 5 uM measured at 15 mins interval up to 3 days; assay type: ADME, cell-based; in short: as §2
MCF-10A [6] = experiment: Cytotoxicity against human MCF10A neoT cells expressing c-Ha-Ras oncogene at 5 uM measured at 15 mins interval up to 3 days; assay type: cell-based; in short: as §2
MCF-10A [7] = experiment: Cytotoxicity against human MCF10A neoT cells expressing c-Ha-Ras oncogene at 2.5 uM measured at 15 mins interval up to 3 days; assay type: cell-based; in short: as §2
MCF-10A [8] = experiment: Inhibition of human MCF10A neoT cell invasion expressing c-Ha-Ras oncogene at 5 uM after 30 mins relative to DMSO-treated control; assay type: functional; conditions: 72 h, in the assay text read “after 72 hrs” for “after 30 mins”
In short: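 xCELLigence CIM-16 invasion assay. Upper chamber coated with 5 mg/mL Matrigel; lower well coated with bovine fibronectin. Compound 5 μM or 0.05% DMSO in both chambers, equilibrated 30 min at 37 °C. Then 3 × 10^4 cells seeded in serum-free medium, cell index read every 15 min for 72 h. Invasion = cell index with compound / DMSO; mean ± SD, n = 4, two experiments.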

Homo sapiens [9] = organism: Homo sapiens; experiment: Selectivity ratio of Ki for human liver cathepsin H to Ki for human recombinant cathepsin B
Homo sapiens [10] = organism: Homo sapiens; experiment: Selectivity ratio of Ki for human recombinant cathepsin L to Ki for human recombinant cathepsin B
Procathepsin L = Procathepsin L (Homo sapiens, UniProt P07711); experiment: Competitive inhibition of human recombinant cathepsin L endopeptidase activity using Z-FR-AMC substrate expressed in Escherichia coli assessed as inhibition constant for enzyme-inhibitor complex
Chain of Procathepsin L (P07711 whole entry): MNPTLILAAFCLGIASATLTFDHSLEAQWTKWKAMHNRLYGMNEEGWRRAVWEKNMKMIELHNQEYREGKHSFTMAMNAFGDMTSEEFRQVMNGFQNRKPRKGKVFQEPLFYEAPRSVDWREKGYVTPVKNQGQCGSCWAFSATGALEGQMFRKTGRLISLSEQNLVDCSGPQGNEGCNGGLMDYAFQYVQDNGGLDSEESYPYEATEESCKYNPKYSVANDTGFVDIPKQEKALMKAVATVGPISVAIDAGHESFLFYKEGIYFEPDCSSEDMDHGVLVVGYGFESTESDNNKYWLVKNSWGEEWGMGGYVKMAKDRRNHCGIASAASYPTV
In short: (§3)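 Ki from rates at three substrate levels with inhibitor at 0, 20, 40, 60, 80, 100 and 200 μM. Enzymes were preactivated 5 min at 37 °C. CatL (recombinant, E. coli): 100 mM acetate pH 5.5, Z-Phe-Arg-AMC 0.5/1/4 μM. CatH (native, human liver): 100 mM phosphate pH 6.8, Arg-AMC 20/80/160 μM. Buffers held 0.1% PEG 8000, 5 mM DTT and 1.5 mM EDTA, plus 5% DMSO. Two runs in duplicate.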

Pro-cathepsin H [11] = target: T2, Pro-cathepsin H (Homo sapiens, UniProt P09668); experiment: Noncompetitive inhibition of human liver cathepsin H endopeptidase activity using R-AMC substrate assessed as inhibition constant for enzyme-substrate-inhibitor complex
T2 sequence (P09668 whole entry): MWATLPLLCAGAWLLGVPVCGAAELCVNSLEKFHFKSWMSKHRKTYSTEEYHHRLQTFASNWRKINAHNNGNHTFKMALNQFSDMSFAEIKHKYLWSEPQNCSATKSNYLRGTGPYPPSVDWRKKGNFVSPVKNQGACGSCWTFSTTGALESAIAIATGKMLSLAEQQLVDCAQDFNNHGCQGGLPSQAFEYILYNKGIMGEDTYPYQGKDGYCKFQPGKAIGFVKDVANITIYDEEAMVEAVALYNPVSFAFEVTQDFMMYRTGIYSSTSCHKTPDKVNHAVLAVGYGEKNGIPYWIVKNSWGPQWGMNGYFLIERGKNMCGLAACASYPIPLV
In short: (§4)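 Native catH isolated from human liver was preactivated for 5 min at 37 °C in 100 mM phosphate pH 6.8 with 0.1% PEG 8000, 5 mM DTT and 1.5 mM EDTA. Arg-AMC was used at 20, 80 and 160 μM, with inhibitor at 0–200 μM (seven levels) and 5% DMSO. […] Run twice in duplicate.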

Pro-cathepsin H [12] = target: T2, Pro-cathepsin H; experiment: Noncompetitive inhibition of human liver cathepsin H endopeptidase activity using R-AMC substrate assessed as inhibition constant for enzyme-inhibitor complex; in short: as §4
Cathepsin B [13] = target: T1, Cathepsin B; experiment: Uncompetitive inhibition of human recombinant […] assessed as inhibition constant for enzyme-substrate-inhibitor complex
Cathepsin B [14] = target: T1, Cathepsin B; conditions: MCF10A neoT, 5 uM
Cathepsin B [15] = target: T1, Cathepsin B; conditions: MCF10A neoT, 5 uM; remark: listed apart in the source
Cathepsin B [16] = target: T1, Cathepsin B; experiment: Inhibition of human recombinant cathepsin B exopeptidase activity using Abz-Gly-Ile-Val-Arg-Ala-Lys(Dnp)-OH substrate
Cathepsin B [17] = target: T1, Cathepsin B; experiment: Inhibition of human recombinant cathepsin B endopeptidase activity using Z-Arg-Arg-AMC substrate
Pro-cathepsin H [18] = target: T2, Pro-cathepsin H; experiment: Uncompetitive inhibition of human liver cathepsin H endopeptidase activity using R-AMC substrate assessed as inhibition constant for enzyme-substrate-inhibitor complex; in short: as §3
Cathepsin B [19] = target: T1, Cathepsin B; experiment: Competitive inhibition of human recombinant cathepsin B exopeptidase activity using Abz-Gly-Ile-Val-Arg-Ala-Lys(Dnp)-OH substrate assessed as inhibition constant for enzyme-inhibitor complex; in short: as §1
Cathepsin B [20] = target: T1, Cathepsin B; experiment: Mixed inhibition of human recombinant cathepsin B exopeptidase activity using Abz-Gly-Ile-Val-Arg-Ala-Lys(Dnp)-OH substrate assessed as inhibition constant for enzyme-substrate-inhibitor complex
In short: (§5)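 Recombinant human catB was preactivated for 5 min at 37 °C in 60 mM acetate pH 5.0 with 0.1% PEG 8000, 5 mM DTT and 1.5 mM EDTA. Abz-GIVRAK(Dnp)-OH was used at 1, 3 and 6 μM (Km 6.3 μM), with inhibitor at 0–200 μM (seven levels) and 5% DMSO. […] Run twice, each in duplicate.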

Cathepsin B [21] = target: T1, Cathepsin B; experiment: Mixed inhibition of human recombinant cathepsin B exopeptidase activity using Abz-Gly-Ile-Val-Arg-Ala-Lys(Dnp)-OH substrate assessed as inhibition constant for enzyme-inhibitor complex; in short: as §5

O=[N+]([O-])c1cc(CN2CCN(Cc3ccncc3)CC2)c(O)c2ncccc12
pKi (Cathepsin B [1]): 3.79 | pKi (Cathepsin B [2]): 4.03 | pKi (Cathepsin B [3]): 3.84

N#CCNCc1cc([N+](=O)[O-])c2cccnc2c1O
Activity (MCF-10A [4]): 113% | Activity (MCF-10A [5]): 117% | Activity (MCF-10A [6]): Non-toxic | Activity (MCF-10A [7]): Non-toxic | inhibition at 5 µM (MCF-10A [8]): 80% | Ratio Ki (Homo sapiens [9]): 24 | Ratio Ki (Homo sapiens [10]): 23 | pKi (Procathepsin L): 3.91 | pKi (Pro-cathepsin H [11]): 3.89 | pKi (Pro-cathepsin H [12]): 3.89 | pKi (Cathepsin B [1]): 3.37 | pKi (Cathepsin B [13]): 5.30 | inhibition (Cathepsin B [14]): Active | inhibition (Cathepsin B [15]): Active

N#CCN(CC#N)c1ccc([N+](=O)[O-])c2ccccc12
inhibition (Cathepsin B [16]): inactive | inhibition (Cathepsin B [17]): inactive

O=[N+]([O-])c1cc(CN2CCN(Cc3cccnc3)CC2)c(O)c2ncccc12
pKi (Cathepsin B [1]): 3.44 | pKi (Cathepsin B [2]): 3.77 | pKi (Cathepsin B [3]): 3.51

Nc1ccc([N+](=O)[O-])c2ccccc12
pKi (Cathepsin B [1]): 3.83 | pKi (Cathepsin B [2]): 3.95 | pKi (Cathepsin B [3]): 3.66

CCOC(=O)N1CCN(Cc2cc([N+](=O)[O-])c3cccnc3c2O)CC1
pKi (Cathepsin B [1]): 3.81 | pKi (Cathepsin B [2]): 4.06 | pKi (Cathepsin B [3]): 3.89

O=[N+]([O-])c1ccc(NCc2ccccc2)c2ncccc12
pKi (Cathepsin B [1]): 3.44 | pKi (Cathepsin B [2]): 3.90 | pKi (Cathepsin B [3]): 3.46

CCNCc1cc([N+](=O)[O-])c2cccnc2c1O
pKi (Cathepsin B [1]): 3.87 | pKi (Cathepsin B [2]): 4.09 | pKi (Cathepsin B [3]): 3.93

Nc1c(Br)cc([N+](=O)[O-])c2ccccc12
Ratio Ki (Homo sapiens [9]): 11 | Ratio Ki (Homo sapiens [10]): > 6 | pKi (Procathepsin L): 3.74 | pKi (Pro-cathepsin H [18]): 3.45 | pKi (Cathepsin B [1]): 3.67 | pKi (Cathepsin B [13]): 4.49

CCOC(=O)[C@@H]1CCCC[C@@H]1NCc1cc([N+](=O)[O-])c2cccnc2c1O
pKi (Cathepsin B [1]): 3.89 | pKi (Cathepsin B [2]): 4.13 | pKi (Cathepsin B [3]): 3.88

O=C(O)[C@@H]1CCCC[C@@H]1NCc1cc([N+](=O)[O-])c2cccnc2c1O
pKi (Cathepsin B [19]): 3.60 | pKi (Cathepsin B [2]): 3.90 | pKi (Cathepsin B [3]): 3.74

CC1CCN(c2ccc([N+](=O)[O-])c3cccnc23)CC1
Ratio Ki (Homo sapiens [9]): 9 | Ratio Ki (Homo sapiens [10]): 6 | pKi (Procathepsin L): 3.81 | pKi (Pro-cathepsin H [11]): 3.66 | pKi (Pro-cathepsin H [12]): 3.66 | pKi (Cathepsin B [1]): 4.62 | pKi (Cathepsin B [2]): 3.98 | pKi (Cathepsin B [3]): 3.68

O=[N+]([O-])c1cc([N+](=O)[O-])c2cccnc2c1O
pKi (Cathepsin B [1]): 3.84 | pKi (Cathepsin B [13]): 4.14

N#CCN(Cc1ccccc1)Cc1cc([N+](=O)[O-])c2cccnc2c1O
pKi (Cathepsin B [20]): 5.10 | pKi (Cathepsin B [21]): 4.10 | pKi (Cathepsin B [13]): 4.72

CCCNC(=O)[C@H]1O[C@@H]1C(=O)N[C@H](C(=O)N1CCC[C@H]1C(=O)O)C(C)CC (single isomer, unassigned)
inhibition at 5 µM (MCF-10A [8]): 48%

CN(CCc1ccccc1)c1ccc([N+](=O)[O-])c2cccnc12
pKi (Cathepsin B [1]): 3.46 | pKi (Cathepsin B [13]): 3.76

O=[N+]([O-])c1ccc(N2CCCC2)c2ncccc12
inhibition (Cathepsin B [16]): inactive

N#CCNc1ccc([N+](=O)[O-])c2ccccc12
inhibition (Cathepsin B [16]): inactive | inhibition (Cathepsin B [17]): inactive
